Test results reported in ChEMBL document CHEMBL1150284, “Synthesis, characterization, and metabolic stability of porphyrin-peptide conjugates bearing bifunctional signaling sequences” (J Med Chem, 2008).
Numbered stars: 1 amine (or outer) side, 2 acyl side, 3 side chain; on linkers, the order of the positions; unused ones are H or OH. Square brackets hold non-standard residues; d marks the D form. Peptide text beside a SMILES is read from it. * marks the point of attachment. X1 = O=C(COCC(=O)*)Nc1ccc(-c2c3nc(c(-c4ccccc4)c4ccc([nH]4)c(-c4ccccc4)c4nc(c(-c5ccccc5)c5ccc2[nH]5)C=C4)C=C3)cc1; NH(CH2CH2O)6CH2CO = O=C(COCCOCCOCCOCCOCCOCCN[*:1])[*:2]

Legend:
[1] = Stability at pH 5.0 after 24 hrs; type: physicochemical; settings: buffer, pH 5, 24 h
In short: (§1)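 Nonenzymatic hydrolysis: 100 µM conjugate in 50 mM PBS pH 7.4 or 50 mM acetate buffer pH 5.0, 37 °C for 24 h; products identified by MALDI-TOF MS with CCA matrix.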

HEp-2 [2] = test: Cytotoxicity against human HEp2 cells in dark; type: functional, cell-based
In short: (§2)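 HEp2 cells (DMEM/Advanced MEM 50:50, 5% FBS) plated 10000/well, 36–48 h attachment; exposed to rising conjugate concentrations up to 100 µM overnight in dark. Viability by Cell Titer Blue fluorescence 520/584 nm, normalized to untreated (100%) and 0.2% saponin-treated (0%) cells.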

[3] = Drug uptake in human HEp2 cells at 10 uM; type: ADME, cell-based; settings: hep-2, 10 µM, TDE = time-dependent effect
In short: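 HEp2 cells seeded 10000/well, grown 36 h, then given 10 µM conjugate (diluted from 10 mM water stock) for 0, 1, 2, 4, 8, 24 h. After PBS wash, lysis in 0.25% Triton X-100/PBS; conjugate read by fluorescence 440/650 nm, cell number by CyQuant.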

[4] = Stability at pH 7.4 after 24 hrs; type: physicochemical; settings: buffer, pH 7.4, 24 h; in short: as §1
HEp-2 [5] = test: Phototoxicity against human HEp2 cells on exposure of 1 J/cm'2 light; type: functional, cell-based; settings: HEp-2, light or radiation study
In short: (§3)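 HEp2 cells plated as for dark assay, loaded with 0, 0.625, 1.25, 2.5, 5, 10 µM conjugate; medium swapped for one with 50 mM HEPES pH 7.4, cells on ice irradiated 20 min by 100 W halogen lamp through 610 nm long-pass filter and water IR filter (~1 J/cm2). Overnight incubation, then Cell Titer Blue viability read as in dark assay.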

HEp-2 [6] = test: Phototoxicity against human HEp2 cells on exposure of 1 J/cm'2 light up to 10 uM; type: functional, cell-based; in short: as §3
HEp-2 [7] = test: Cytotoxicity against human HEp2 cells in dark up to 100 uM; type: functional, cell-based; in short: as §2

| Stability [1] | Activity [3] | Stability [4] | Structure (SMILES) | IC50 (HEp-2 [2]) [µM] | IC50 (HEp-2 [5]) [µM] | Activity (HEp-2 [6]) | Activity (HEp-2 [7]) |
| --- | --- | --- | --- | --- | --- | --- | --- |
| Stable | tde | Stable | CC(C)[C@H](NC(=O)[C@H](CCCCN)NC(=O)[C@H](CCCNC(=N)N)NC(=O)[C@H](CCCCN)NC(=O)[C@H](CCCCN)NC(=O)[C@H](CCCCN)NC(=O)[C@@H]1CCCN1C(=O)[C@@H]1CCCN1C(=O)[C@H](C)NC(=O)COCCOCCOCCOCCOCCOCCNC(=O)COCC(=O)Nc1ccc(-c2c3nc(c(-c4ccccc4)c4ccc([nH]4)c(-c4ccccc4)c4nc(c(-c5ccccc5)c5ccc2[nH]5)C=C4)C=C3)cc1)C(=O)N[C@@H](CCC(=O)O)C(=O)N[C@@H](CC(=O)O)C(=O)N1CCC[C@H]1C(=O)N[C@@H](CCCNC(=N)N)C(=O)N[C@@H](CCCCN)C(=O)N[C@@H](CCCCN)C(=O)N[C@@H](CCCNC(=N)N)C(=O)N[C@@H](CCCNC(=N)N)C(=O)N[C@@H](CCC(N)=O)C(=O)N[C@@H](CCCNC(=N)N)C(=O)N[C@@H](CCCNC(=N)N)C(=O)N[C@@H](CCCNC(=N)N)C(=O)N1CCC[C@H]1C(=O)N1CCC[C@H]1C(=O)N[C@@H](CCC(N)=O)C(=O)NCC(=O)O (X1-[NH(CH2CH2O)6CH2CO]APPKKKRKVEDPRKKRRQRRRPPQG-OH) | 34 | 7.5 |  |  |
| Stable | tde | Stable | CSCC[C@H](NC(=O)COCCOCCOCCOCCOCCOCCNC(=O)COCC(=O)Nc1ccc(-c2c3nc(c(-c4ccccc4)c4ccc([nH]4)c(-c4ccccc4)c4nc(c(-c5ccccc5)c5ccc2[nH]5)C=C4)C=C3)cc1)C(=O)NCC(=O)N[C@@H](CC(C)C)C(=O)NCC(=O)N[C@@H](CC(C)C)C(=O)N[C@@H](Cc1cnc[nH]1)C(=O)N[C@@H](CC(C)C)C(=O)N[C@@H](CC(C)C)C(=O)N[C@H](C(=O)N[C@@H](CC(C)C)C(=O)N[C@@H](C)C(=O)N[C@@H](C)C(=O)N[C@@H](C)C(=O)N[C@@H](CC(C)C)C(=O)N[C@@H](CCC(N)=O)C(=O)NCC(=O)N[C@@H](C)C(=O)N[C@@H](Cc1c[nH]c2ccccc12)C(=O)N[C@@H](CO)C(=O)N[C@@H](CCC(N)=O)C(=O)N[C@@H](C)C(=O)N1CCC[C@H]1C(=O)N1CCC[C@H]1C(=O)N[C@@H](CCCCN)C(=O)N[C@@H](CCCCN)C(=O)N[C@@H](CCCCN)C(=O)N[C@@H](CCCNC(=N)N)C(=O)N[C@@H](CCCCN)C(=O)N[C@H](C(=O)NCC(=O)O)C(C)C)C(C)C (X1-[NH(CH2CH2O)6CH2CO]MGLGLHLLVLAAALQGAWSQAPPKKKRKVG-OH) |  |  | Not toxic | Not toxic |
| Stable | tde | Stable | CC[C@H](C)[C@H](NC(=O)[C@H](CCCCN)NC(=O)[C@@H](NC(=O)[C@H](CCC(N)=O)NC(=O)[C@H](CCCNC(=N)N)NC(=O)COCCOCCOCCOCCOCCOCCNC(=O)COCC(=O)Nc1ccc(-c2c3nc(c(-c4ccccc4)c4ccc([nH]4)c(-c4ccccc4)c4nc(c(-c5ccccc5)c5ccc2[nH]5)C=C4)C=C3)cc1)[C@@H](C)CC)C(=O)N[C@@H](Cc1c[nH]c2ccccc12)C(=O)N[C@@H](Cc1ccccc1)C(=O)N[C@@H](CCC(N)=O)C(=O)N[C@@H](CC(N)=O)C(=O)N[C@@H](CCCNC(=N)N)C(=O)N[C@@H](CCCNC(=N)N)C(=O)N[C@@H](CCSC)C(=O)N[C@@H](CCCCN)C(=O)N[C@@H](Cc1c[nH]c2ccccc12)C(=O)N[C@@H](CCCCN)C(=O)N[C@@H](CCCCN)C(=O)N[C@@H](C)C(=O)N1CCC[C@H]1C(=O)N1CCC[C@H]1C(=O)N[C@@H](CCCCN)C(=O)N[C@@H](CCCCN)C(=O)N[C@@H](CCCCN)C(=O)N[C@@H](CCCNC(=N)N)C(=O)N[C@@H](CCCCN)C(=O)N[C@H](C(=O)NCC(=O)O)C(C)C (X1-[NH(CH2CH2O)6CH2CO]RQIKIWFQNRRMKWKKAPPKKKRKVG-OH) | 53 | 9.3 |  |  |
